Measured values from ChEMBL document CHEMBL5653631, “A Potent and Selective ULK1 Inhibitor Suppresses Autophagy and Sensitizes Cancer Cells to Nutrient Stress” (iScience, 2018).

Legend:
[1] = biological target: Tyrosine-protein kinase receptor UFO (Homo sapiens) (UniProt P30530); test: Inhibition of human recombinant AXL at 15 nM related to control ULK1
Procedure, shortened: (§1)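 Panel of 327 recombinant human kinases, each assayed in vitro by radiometric activity assay in duplicate at a single inhibitor concentration per compound, chosen with reference to its ULK1 inhibition. Activity remaining was expressed as percent of vehicle control, and percent inhibition was calculated as 100 minus percent activity remaining.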

[2] = biological target: T1, Eukaryotic elongation factor 2 kinase (Homo sapiens) (UniProt O00418); test: Inhibition of human recombinant eEF2K at 15 nM in presence of ATP by radiometric assay relative to control
T1 sequence (whole entry): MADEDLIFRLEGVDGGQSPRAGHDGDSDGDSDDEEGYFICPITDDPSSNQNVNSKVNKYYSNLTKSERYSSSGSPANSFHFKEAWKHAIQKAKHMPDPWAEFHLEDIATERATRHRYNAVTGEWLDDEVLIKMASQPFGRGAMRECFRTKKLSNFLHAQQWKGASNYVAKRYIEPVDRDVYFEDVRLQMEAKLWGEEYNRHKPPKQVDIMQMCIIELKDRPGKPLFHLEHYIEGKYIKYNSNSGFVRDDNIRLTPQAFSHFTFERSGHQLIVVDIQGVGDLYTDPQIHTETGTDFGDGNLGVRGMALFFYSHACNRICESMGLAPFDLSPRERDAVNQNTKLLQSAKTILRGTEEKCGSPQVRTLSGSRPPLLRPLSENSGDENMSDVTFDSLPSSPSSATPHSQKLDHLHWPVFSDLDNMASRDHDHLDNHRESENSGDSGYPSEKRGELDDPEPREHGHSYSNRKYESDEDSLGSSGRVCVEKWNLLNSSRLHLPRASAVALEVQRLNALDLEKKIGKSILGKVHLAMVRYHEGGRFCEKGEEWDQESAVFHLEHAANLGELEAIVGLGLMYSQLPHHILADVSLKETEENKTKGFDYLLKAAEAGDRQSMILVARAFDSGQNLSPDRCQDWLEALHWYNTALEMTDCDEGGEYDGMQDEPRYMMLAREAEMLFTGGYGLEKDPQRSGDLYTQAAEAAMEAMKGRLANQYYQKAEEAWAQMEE

[3] = biological target: Activin receptor type-1-like (Homo sapiens) (UniProt P37023); test: Inhibition of human recombinant ALK1 at 500 nM related to control ULK1; procedure, shortened: as §1
[4] = biological target: Calcium/calmodulin-dependent protein kinase type II subunit delta (Homo sapiens) (UniProt Q13557); test: Inhibition of human recombinant CaMK2d at 500 nM related to control ULK1
[5] = biological target: T2, Tyrosine-protein kinase ZAP-70 (Homo sapiens) (UniProt P43403); test: Inhibition of human recombinant ZAP70 at 500 nM related to control ULK1
T2 sequence (whole entry): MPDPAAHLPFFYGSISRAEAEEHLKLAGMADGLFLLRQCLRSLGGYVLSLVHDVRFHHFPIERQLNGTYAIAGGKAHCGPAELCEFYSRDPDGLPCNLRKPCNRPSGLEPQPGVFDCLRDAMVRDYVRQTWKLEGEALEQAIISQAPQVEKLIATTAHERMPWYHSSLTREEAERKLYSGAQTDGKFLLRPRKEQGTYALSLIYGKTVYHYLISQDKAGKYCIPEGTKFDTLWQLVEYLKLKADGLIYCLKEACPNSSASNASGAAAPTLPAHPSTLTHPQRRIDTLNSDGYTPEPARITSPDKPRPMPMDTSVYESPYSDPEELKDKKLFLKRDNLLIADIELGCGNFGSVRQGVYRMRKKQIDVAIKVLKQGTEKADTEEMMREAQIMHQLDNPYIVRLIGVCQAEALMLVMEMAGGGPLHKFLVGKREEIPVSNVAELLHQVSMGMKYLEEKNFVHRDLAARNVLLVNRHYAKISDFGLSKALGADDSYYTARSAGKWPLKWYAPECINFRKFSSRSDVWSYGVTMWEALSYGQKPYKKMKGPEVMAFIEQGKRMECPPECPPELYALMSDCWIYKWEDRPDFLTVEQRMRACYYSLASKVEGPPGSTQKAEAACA

[6] = biological target: Serine/threonine-protein kinase Nek6 (Homo sapiens) (UniProt Q9HC98); test: Inhibition of human recombinant NEK6 at 500 nM in presence of ATP by radiometric assay relative to control
[7] = biological target: T3, Myotonin-protein kinase (Homo sapiens) (UniProt Q09013); test: Inhibition of human recombinant DMPK1 at 500 nM related to control ULK1
T3 sequence (whole entry): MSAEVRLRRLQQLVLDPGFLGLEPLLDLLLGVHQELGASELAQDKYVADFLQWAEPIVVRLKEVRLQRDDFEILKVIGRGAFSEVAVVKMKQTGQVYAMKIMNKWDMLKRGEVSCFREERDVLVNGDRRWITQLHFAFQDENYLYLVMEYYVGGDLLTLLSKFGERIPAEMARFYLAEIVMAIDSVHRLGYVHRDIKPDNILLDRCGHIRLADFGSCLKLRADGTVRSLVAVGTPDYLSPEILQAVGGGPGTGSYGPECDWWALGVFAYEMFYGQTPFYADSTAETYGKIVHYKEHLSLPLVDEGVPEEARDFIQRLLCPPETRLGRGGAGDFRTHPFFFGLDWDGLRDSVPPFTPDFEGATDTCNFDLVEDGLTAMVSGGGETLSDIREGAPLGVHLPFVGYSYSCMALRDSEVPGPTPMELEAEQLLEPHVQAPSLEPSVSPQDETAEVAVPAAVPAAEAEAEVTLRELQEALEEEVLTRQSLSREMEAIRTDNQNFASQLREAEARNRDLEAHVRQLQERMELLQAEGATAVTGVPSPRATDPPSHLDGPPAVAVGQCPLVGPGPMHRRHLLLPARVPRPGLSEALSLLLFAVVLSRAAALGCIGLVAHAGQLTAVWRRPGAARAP

[8] = biological target: Fibroblast growth factor receptor 4 (Homo sapiens) (UniProt P22455); test: Inhibition of human recombinant FGFR4 at 500 nM in presence of ATP by radiometric assay relative to control
[9] = biological target: Calcium/calmodulin-dependent protein kinase kinase 2 (Homo sapiens) (UniProt Q96RR4); test: Inhibition of human recombinant CaMKK2 at 500 nM related to control ULK1
[10] = biological target: eIF-2-alpha kinase GCN2 (Homo sapiens) (UniProt Q9P2K8); test: Inhibition of human recombinant GCN2 at 500 nM in presence of ATP by radiometric assay relative to control
eIF-2-alpha kinase GCN2 (Homo sapiens), sequence (Q9P2K8 whole entry): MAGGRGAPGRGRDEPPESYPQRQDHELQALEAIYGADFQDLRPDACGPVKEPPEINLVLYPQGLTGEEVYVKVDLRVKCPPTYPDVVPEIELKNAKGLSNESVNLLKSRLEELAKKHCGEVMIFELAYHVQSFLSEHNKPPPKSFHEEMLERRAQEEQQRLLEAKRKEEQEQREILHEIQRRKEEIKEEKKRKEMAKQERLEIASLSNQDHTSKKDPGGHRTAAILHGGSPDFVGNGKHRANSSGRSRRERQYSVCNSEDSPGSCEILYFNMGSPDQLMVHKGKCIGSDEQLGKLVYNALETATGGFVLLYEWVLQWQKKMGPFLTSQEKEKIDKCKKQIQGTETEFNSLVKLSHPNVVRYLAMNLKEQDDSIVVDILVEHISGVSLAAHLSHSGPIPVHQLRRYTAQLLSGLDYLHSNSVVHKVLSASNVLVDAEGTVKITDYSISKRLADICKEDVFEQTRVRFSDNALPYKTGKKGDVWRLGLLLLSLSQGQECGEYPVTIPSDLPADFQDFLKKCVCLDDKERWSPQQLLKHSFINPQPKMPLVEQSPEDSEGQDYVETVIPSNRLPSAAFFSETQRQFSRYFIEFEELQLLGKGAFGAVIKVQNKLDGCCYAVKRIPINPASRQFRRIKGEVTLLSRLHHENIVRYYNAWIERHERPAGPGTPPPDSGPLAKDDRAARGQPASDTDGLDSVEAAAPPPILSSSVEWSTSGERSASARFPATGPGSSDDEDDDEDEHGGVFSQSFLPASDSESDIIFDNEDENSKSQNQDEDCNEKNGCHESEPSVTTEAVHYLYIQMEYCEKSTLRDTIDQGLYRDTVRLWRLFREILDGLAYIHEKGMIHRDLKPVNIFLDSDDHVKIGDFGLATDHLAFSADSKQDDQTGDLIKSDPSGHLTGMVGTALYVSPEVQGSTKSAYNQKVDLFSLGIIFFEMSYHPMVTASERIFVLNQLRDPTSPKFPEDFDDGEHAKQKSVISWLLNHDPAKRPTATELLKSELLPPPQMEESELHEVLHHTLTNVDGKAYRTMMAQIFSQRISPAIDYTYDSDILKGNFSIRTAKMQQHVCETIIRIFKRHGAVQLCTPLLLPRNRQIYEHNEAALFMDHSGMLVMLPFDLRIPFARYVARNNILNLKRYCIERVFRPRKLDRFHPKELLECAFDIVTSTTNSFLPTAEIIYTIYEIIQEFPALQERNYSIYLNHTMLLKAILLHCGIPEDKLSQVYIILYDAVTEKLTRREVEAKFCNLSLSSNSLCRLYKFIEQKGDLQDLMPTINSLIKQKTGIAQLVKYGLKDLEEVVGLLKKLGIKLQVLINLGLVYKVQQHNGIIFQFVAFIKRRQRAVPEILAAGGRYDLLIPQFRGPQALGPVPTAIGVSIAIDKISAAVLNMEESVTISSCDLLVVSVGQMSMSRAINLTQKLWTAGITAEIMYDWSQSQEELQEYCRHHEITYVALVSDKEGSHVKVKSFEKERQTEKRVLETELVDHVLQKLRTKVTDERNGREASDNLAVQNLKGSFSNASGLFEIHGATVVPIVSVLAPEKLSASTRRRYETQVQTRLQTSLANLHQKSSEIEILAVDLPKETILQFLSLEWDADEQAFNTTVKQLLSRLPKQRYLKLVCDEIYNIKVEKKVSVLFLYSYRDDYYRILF

Activin receptor type-1-like (Homo sapiens), sequence (P37023 whole entry): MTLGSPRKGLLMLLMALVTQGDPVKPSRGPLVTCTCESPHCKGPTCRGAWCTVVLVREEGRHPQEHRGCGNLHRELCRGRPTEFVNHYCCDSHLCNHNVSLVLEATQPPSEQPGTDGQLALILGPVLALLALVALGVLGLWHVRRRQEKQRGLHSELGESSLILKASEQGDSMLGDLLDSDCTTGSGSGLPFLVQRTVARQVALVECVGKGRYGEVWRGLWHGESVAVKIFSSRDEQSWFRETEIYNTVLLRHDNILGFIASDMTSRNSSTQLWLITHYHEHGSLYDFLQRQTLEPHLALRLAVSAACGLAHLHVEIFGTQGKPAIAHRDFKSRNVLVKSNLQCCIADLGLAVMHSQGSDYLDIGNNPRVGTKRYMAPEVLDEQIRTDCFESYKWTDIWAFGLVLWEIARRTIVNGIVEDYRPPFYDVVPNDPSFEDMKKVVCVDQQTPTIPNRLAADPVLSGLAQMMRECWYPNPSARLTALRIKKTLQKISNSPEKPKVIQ
Tyrosine-protein kinase receptor UFO (Homo sapiens), sequence (P30530 whole entry): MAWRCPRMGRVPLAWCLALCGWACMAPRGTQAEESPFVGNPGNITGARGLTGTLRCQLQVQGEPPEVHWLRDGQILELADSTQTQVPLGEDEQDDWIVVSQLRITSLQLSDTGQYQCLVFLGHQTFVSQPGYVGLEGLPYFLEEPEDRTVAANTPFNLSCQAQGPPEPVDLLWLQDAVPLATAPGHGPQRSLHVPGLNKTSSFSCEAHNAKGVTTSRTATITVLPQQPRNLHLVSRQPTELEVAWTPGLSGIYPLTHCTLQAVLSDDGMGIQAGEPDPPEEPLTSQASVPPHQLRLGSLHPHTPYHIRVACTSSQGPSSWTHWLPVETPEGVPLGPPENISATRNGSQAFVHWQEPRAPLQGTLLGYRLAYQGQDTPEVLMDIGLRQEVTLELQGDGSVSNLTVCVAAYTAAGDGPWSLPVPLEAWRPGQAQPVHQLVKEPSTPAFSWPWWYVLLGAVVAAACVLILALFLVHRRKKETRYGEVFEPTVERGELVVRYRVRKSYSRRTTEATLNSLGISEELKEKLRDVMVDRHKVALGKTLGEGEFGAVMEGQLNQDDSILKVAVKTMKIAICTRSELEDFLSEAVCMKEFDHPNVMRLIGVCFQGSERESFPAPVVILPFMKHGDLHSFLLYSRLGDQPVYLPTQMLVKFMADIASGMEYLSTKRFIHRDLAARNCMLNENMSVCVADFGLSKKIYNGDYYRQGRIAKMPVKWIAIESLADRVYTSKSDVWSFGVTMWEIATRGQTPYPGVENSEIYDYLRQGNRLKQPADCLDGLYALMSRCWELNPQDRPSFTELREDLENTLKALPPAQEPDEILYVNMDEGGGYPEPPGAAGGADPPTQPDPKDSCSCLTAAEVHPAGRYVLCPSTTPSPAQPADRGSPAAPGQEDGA
Serine/threonine-protein kinase Nek6 (Homo sapiens), sequence (Q9HC98 whole entry): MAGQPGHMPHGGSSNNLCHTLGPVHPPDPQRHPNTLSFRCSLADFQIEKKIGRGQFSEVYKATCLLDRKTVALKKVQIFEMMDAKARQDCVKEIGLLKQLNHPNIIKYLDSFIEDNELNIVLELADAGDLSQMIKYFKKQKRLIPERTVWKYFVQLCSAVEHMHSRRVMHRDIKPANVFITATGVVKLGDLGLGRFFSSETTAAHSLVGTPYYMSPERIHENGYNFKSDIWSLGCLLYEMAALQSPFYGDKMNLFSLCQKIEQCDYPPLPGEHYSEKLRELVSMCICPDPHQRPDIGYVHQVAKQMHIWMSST
Fibroblast growth factor receptor 4 (Homo sapiens), sequence (P22455 22-802 limits assumed): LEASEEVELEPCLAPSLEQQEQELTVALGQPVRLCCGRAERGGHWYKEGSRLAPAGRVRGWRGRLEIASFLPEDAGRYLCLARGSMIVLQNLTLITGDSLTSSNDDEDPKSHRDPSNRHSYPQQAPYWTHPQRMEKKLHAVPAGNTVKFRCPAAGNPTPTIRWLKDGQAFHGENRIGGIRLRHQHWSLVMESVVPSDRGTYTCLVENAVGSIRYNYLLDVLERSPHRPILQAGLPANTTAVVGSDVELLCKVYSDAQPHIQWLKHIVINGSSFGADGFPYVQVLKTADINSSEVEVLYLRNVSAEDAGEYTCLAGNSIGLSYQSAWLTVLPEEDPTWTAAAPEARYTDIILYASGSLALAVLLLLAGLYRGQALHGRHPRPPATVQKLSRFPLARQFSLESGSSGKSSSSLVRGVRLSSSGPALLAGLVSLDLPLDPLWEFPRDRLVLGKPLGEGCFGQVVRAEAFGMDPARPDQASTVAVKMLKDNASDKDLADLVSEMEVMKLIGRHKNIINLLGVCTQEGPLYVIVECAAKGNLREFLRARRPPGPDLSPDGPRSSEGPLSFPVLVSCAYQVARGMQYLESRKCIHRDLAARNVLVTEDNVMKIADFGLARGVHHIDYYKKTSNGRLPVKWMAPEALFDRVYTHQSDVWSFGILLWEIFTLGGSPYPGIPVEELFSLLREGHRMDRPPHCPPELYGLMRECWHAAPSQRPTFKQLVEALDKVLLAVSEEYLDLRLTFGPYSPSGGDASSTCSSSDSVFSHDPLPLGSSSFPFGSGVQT
Calcium/calmodulin-dependent protein kinase kinase 2 (Homo sapiens), sequence (Q96RR4 2-588 limits assumed): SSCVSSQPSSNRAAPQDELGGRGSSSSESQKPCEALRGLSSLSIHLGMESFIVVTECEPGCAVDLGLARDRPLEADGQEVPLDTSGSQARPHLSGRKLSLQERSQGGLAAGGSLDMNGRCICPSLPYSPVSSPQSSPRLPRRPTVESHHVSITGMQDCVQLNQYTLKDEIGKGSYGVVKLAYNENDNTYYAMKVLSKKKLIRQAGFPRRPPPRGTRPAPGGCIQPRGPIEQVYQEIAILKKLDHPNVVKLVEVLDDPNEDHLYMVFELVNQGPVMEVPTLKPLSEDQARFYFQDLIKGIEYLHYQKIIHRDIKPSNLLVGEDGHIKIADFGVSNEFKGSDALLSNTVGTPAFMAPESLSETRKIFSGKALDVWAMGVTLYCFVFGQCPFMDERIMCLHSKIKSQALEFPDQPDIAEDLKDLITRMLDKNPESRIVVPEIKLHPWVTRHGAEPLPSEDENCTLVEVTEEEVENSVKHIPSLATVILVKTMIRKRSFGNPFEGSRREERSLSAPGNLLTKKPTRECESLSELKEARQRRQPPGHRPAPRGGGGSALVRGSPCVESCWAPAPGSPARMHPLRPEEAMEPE

With `CC(C)[C@H](NC(=O)c1cc(-c2cnn3cc(-c4ccc(OCCN5CCCCC5)cc4)cnc23)cs1)C(F)(F)F` the fold change (FC) [1] was 0.13 and the inhibition [2] was 10%.

Work on `CNC(=O)c1ccccc1Oc1nc(Nc2cc(OC)c(OC)c(OC)c2)ncc1Br` yielded a fold change (FC) [3] of 0, a fold change (FC) [4] of 0.12 and a fold change (FC) [5] of 0.01. For the same compound, the inhibition [6] was 0%, the fold change (FC) [7] was 0 and the inhibition [8] was 10%. The fold change (FC) [9] was 0.05 and the inhibition [10] was 2%.
